Measured values from different studies.
Each line is one published result; the experiments were not run side by side.
Target: Serine/threonine-protein kinase 25 (STK25, Homo sapiens, UniProt O00506)

| SMILES | observed | action | technique | concentration | quantity | value |
| --- | --- | --- | --- | --- | --- | --- |
| CC(C)(C)c1cc(C=C(C#N)C#N)cc(Br)c1O | enzyme activity | inhibitor | – | 0.5 µM | remaining activity | 102% |
| Nc1ncc(-c2nc(N3CCOCC3)nc(N3CCOCC3)n2)c(C(F)F)n1 | binding | – | competition with immobilised ligand | 10 µM | remaining binding | 93% |
| Cn1cc(-c2cc(F)cc(N3CCn4c(cc5c4CCCC5)C3=O)c2CO)cc(Nc2ccc(N3CCN(C4COC4)CC3)cn2)c1=O | enzyme activity | inhibitor | – | 0.1 µM | inhibition | 8% |
| Cn1cncc1[C@](O)(COc1ccc(C#N)cc1-c1ccc(OC(F)(F)F)cc1)c1ccc(C#N)cc1 | cell-free assay | – | competition with immobilised ligand | 1 µM | remaining binding | 91% |
| Cn1cc(-c2cccc(N3CCc4c(sc5c4CC(C)(C)C5)C3=O)c2CO)cc(Nc2ccncn2)c1=O | enzyme activity | inhibitor | – | 1 µM | inhibition | -13% |
| O=c1[nH]c2ccccc2n1C1CCN(Cc2ccc(-c3[nH]c4cc5ncnc5cc4nc3-c3ccccc3)cc2)CC1 | cell-free assay | – | – | 0.5 µM | remaining signal | 89.8% |
| COCc1c(-c2cc3cc(C)cc(OC)c3s2)c2c(N)ncnn2c1CN1CCNC(=O)C1 | cell-free assay | – | competition with immobilised ligand | 1 µM | inhibition | 87% |
| N#CC1(c2ccccn2)CCN(Cc2cc(C(=O)O)c(=O)n3ccccc23)CC1 | cell-free assay | – | competition with immobilised ligand | 1 µM | remaining binding | 100% |
| Cc1nn(C)cc1-c1nc2c(N3CCN(Cc4ccc(Cl)cc4)CC3)c(Cl)cnc2[nH]1 | binding | – | competition with immobilised ligand | 1 µM | remaining binding | 70% |
| COc1ncccc1-c1cnn2ccc(N3CCN(C(=O)OC(C)C)CC3)nc12 | binding | – | competition with immobilised ligand | 1 µM | remaining binding | 65% |
